Type in all cases: functional
In test [1] the test system is Staphylococcus aureus. Briefly: Antibacterial activity against methicillin-resistant Staphylococcus aureus NRS384 USA300 after 18 to 20 hrs by broth microdilution assay. The procedure, abridged: (§1)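 Broth microdilution per CLSI. Strains grown aerobically overnight on tryptone soy agar at 37 °C, adjusted to 0.5 McFarland, then diluted in cation-adjusted Mueller-Hinton broth to about 5 × 10^5 CFU/mL. Compounds (10 mg/mL DMSO stocks) serially diluted. Incubated aerobically at 37 °C for 18-20 h. MIC is the lowest concentration with no visible growth.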
(In general: Dilution methods test growth across graded concentrations, often in twofold steps.)

Test [2] concerns Enterococcus faecalis. Briefly: Bactericidal activity against vancomycin-resistant Enterococcus faecalis ATCC 51299 incubated for 18 to 20 hrs followed by replating on tryptic soy agar plate and further incubated for 18 to 24 hrs by CLSI-based broth microdilution assay. The gist of the method:
(§2)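 MBC: after the broth microdilution MIC (CAMHB, ~5 × 10^5 CFU/mL, 37 °C, 18-20 h), 4 µL from wells without growth plated onto tryptic soy agar. Plates incubated 37 °C for 18-20 h. MBC is the lowest concentration giving 99.9% reduction in growth.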

Test [3] deals with Staphylococcus aureus. The experiment in a line: Bactericidal activity against methicilline-sensitive Staphylococcus aureus NRS-107 incubated for 18 to 20 hrs followed by replating on tryptic soy agar plate and further incubated for 18 to 24 hrs by CLSI-based broth microdilution assay. The gist of the method:
as §2

Test [4] deals with Staphylococcus epidermidis. The experiment in a line: Bactericidal activity against methicillin-resistant Staphylococcus epidermidis NRS101 incubated for 18 to 20 hrs followed by replating on tryptic soy agar plate and further incubated for 18 to 24 hrs by CLSI-based broth microdilution assay.
Test [5] deals with Staphylococcus aureus. Briefly: Antibacterial activity against Staphylococcus aureus ATCC BAA42 after 18 to 20 hrs by CLSI-based broth microdilution assay. The procedure, abridged: as §1
In test [6] the test system is Streptococcus pneumoniae. Briefly: Bactericidal activity against cephalosporin-resistant Streptococcus pneumoniae ATCC 51916 incubated for 18 to 20 hrs followed by replating on tryptic soy agar plate and further incubated for 18 to 24 hrs by CLSI-based broth microdilution assay. The gist of the method: as §2
Test [7] concerns Staphylococcus aureus. Briefly: Antibacterial activity against methicilline-resistant Staphylococcus aureus NRS-119 after 18 to 20 hrs by CLSI-based broth microdilution assay. The gist of the method:
as §1

The test system of test [8] is Listeria monocytogenes. The experiment in a line: Antibacterial activity against Listeria monocytogenes ATCC 19111 after 18 to 20 hrs by CLSI-based broth microdilution assay.
Test [9] relates to Staphylococcus aureus. The experiment in a line: Antibacterial activity against vancomycin-resistant Staphylococcus aureus 10 after 18 to 20 hrs by CLSI-based broth microdilution assay. The gist of the method:
as §1

The test system of test [10] is Streptococcus pneumoniae. The experiment in a line: Bactericidal activity against methicillin-resistant Streptococcus pneumoniae ATCC 700677 incubated for 18 to 20 hrs followed by replating on tryptic soy agar plate and further incubated for 18 to 24 hrs by CLSI-based broth microdilution assay. The gist of the method: as §2
Test [11] concerns Staphylococcus aureus. Briefly: Bactericidal activity against methicilline-resistant Staphylococcus aureus NRS-119 incubated for 18 to 20 hrs followed by replating on tryptic soy agar plate and further incubated for 18 to 24 hrs by CLSI-based broth microdilution assay. The gist of the method: as §2
In test [12] the test system is Staphylococcus aureus. Briefly: Antibacterial activity against methicilline-resistant Staphylococcus aureus NRS384 USA300 after 18 to 20 hrs by CLSI-based broth microdilution assay. The procedure, abridged:
as §1

The test system of test [13] is Enterococcus faecium. Briefly: Bactericidal activity against vancomycin-resistant Enterococcus faecium ATCC 700221 incubated for 18 to 20 hrs followed by replating on tryptic soy agar plate and further incubated for 18 to 24 hrs by CLSI-based broth microdilution assay. The procedure, abridged:
as §2

In test [14] the test system is Staphylococcus aureus. Briefly: Bactericidal activity against vancomycin-resistant Staphylococcus aureus 12 incubated for 18 to 20 hrs followed by replating on tryptic soy agar plate and further incubated for 18 to 24 hrs by CLSI-based broth microdilution assay. The gist of the method:
as §2

The subject of test [15] is Enterococcus faecium. The experiment in a line: Antibacterial activity against vancomycin-resistant Enterococcus faecium ATCC 700221 after 18 to 20 hrs by CLSI-based broth microdilution assay. The gist of the method: as §1
Test [16] has as its system Staphylococcus aureus. The experiment in a line: Bactericidal activity against methicilline-resistant Staphylococcus aureus NRS123 USA400 incubated for 18 to 20 hrs followed by replating on tryptic soy agar plate and further incubated for 18 to 24 hrs by CLSI-based broth microdilution assay. The gist of the method:
as §2

In test [17] the test system is Staphylococcus aureus. Briefly: Bactericidal activity against methicilline-resistant Staphylococcus aureus NRS386 USA700 incubated for 18 to 20 hrs followed by replating on tryptic soy agar plate and further incubated for 18 to 24 hrs by CLSI-based broth microdilution assay. The procedure, abridged:
as §2

The subject of test [18] is Staphylococcus aureus. The experiment in a line: Antibacterial activity against methicilline-resistant Staphylococcus aureus NRS386 USA700 after 18 to 20 hrs by CLSI-based broth microdilution assay. The gist of the method: as §1
Test [19] deals with Staphylococcus aureus. The experiment in a line: Bactericidal activity against methicilline-resistant Staphylococcus aureus NRS385 USA500 incubated for 18 to 20 hrs followed by replating on tryptic soy agar plate and further incubated for 18 to 24 hrs by CLSI-based broth microdilution assay. The procedure, abridged:
as §2

Test [20] concerns Staphylococcus aureus. The experiment in a line: Antibacterial activity against methicilline-resistant Staphylococcus aureus NRS385 USA500 after 18 to 20 hrs by CLSI-based broth microdilution assay. The procedure, abridged:
as §1

In test [21] the test system is Staphylococcus aureus. Briefly: Antibacterial activity against vancomycin-resistant Staphylococcus aureus 12 after 18 to 20 hrs by CLSI-based broth microdilution assay. The gist of the method:
as §1

Test [22] deals with Staphylococcus aureus. Briefly: Bactericidal activity against vancomycin-resistant Staphylococcus aureus 10 incubated for 18 to 20 hrs followed by replating on tryptic soy agar plate and further incubated for 18 to 24 hrs by CLSI-based broth microdilution assay. The procedure, abridged: as §2
Test [23] relates to Listeria monocytogenes. The experiment in a line: Bactericidal activity against Listeria monocytogenes ATCC 19111 incubated for 18 to 20 hrs followed by replating on tryptic soy agar plate and further incubated for 18 to 24 hrs by CLSI-based broth microdilution assay.
The test system of test [24] is Staphylococcus aureus. Briefly: Antibacterial activity against methicilline-sensitive Staphylococcus aureus NRS-107 after 18 to 20 hrs by CLSI-based broth microdilution assay. The procedure, abridged:
as §1

The test system of test [25] is Staphylococcus aureus. Briefly: Bactericidal activity against Staphylococcus aureus ATCC BAA42 incubated for 18 to 20 hrs followed by replating on tryptic soy agar plate and further incubated for 18 to 24 hrs by CLSI-based broth microdilution assay. The procedure, abridged:
as §2

In test [26] the test system is Staphylococcus aureus. Briefly: Antibacterial activity against methicilline-sensitive Staphylococcus aureus ATCC 6538 after 18 to 20 hrs by CLSI-based broth microdilution assay. The procedure, abridged:
as §1

The test system of test [27] is Staphylococcus epidermidis. The experiment in a line: Antibacterial activity against methicillin-resistant Staphylococcus epidermidis NRS101 after 18 to 20 hrs by CLSI-based broth microdilution assay. The procedure, abridged:
as §1

Test [28] deals with Staphylococcus aureus. Briefly: Bactericidal activity against methicilline-sensitive Staphylococcus aureus ATCC 6538 incubated for 18 to 20 hrs followed by replating on tryptic soy agar plate and further incubated for 18 to 24 hrs by CLSI-based broth microdilution assay. The gist of the method: as §2
Test [29] has as its system Staphylococcus aureus. Briefly: Bactericidal activity against methicilline-resistant Staphylococcus aureus NRS384 USA300 incubated for 18 to 20 hrs followed by replating on tryptic soy agar plate and further incubated for 18 to 24 hrs by CLSI-based broth microdilution assay. The gist of the method:
as §2

Test [30] relates to Staphylococcus aureus. The experiment in a line: Antibacterial activity against methicilline-resistant Staphylococcus aureus NRS123 USA400 after 18 to 20 hrs by CLSI-based broth microdilution assay. The procedure, abridged: as §1

≈ marks a conversion by molar mass, not a printed value. Where only a bound is given, the exact number is not on record here.

For the compound `C/C(=N\NC(=N)N)c1sc(-c2ccc(N3CCCC3)cc2)nc1C`, in test [1], it took 16 µg/mL (≈ 46.7 µM) to inhibit growth (MIC).
`C/C(=N\NC(=N)N)c1sc(-c2ccc(N3CCN(C)CC3)cc2)nc1C`: the minimal inhibitory concentration (MIC) (in general, the lowest concentration that inhibits growth of the organism) in test [1] was 64 µg/mL (≈ 172 µM).
Same read-out and setting: for `C/C(=N\NC(=N)N)c1sc(-c2ccc(N3CC(O)C3)cc2)nc1C` the value was 64 µg/mL (≈ 186 µM).
Take `CC(=O)NC[C@H]1CN(c2ccc(N3CCOCC3)c(F)c2)C(=O)O1` [LINEZOLID]: the MBC (commonly the smallest concentration meeting the test's criterion for killing) in [2] was 16 µg/mL (≈ 47.4 µM); in test [3], 64 µg/mL (≈ 190 µM); in test [4] it was 8 µg/mL (≈ 23.7 µM); in test [6], 32 µg/mL (≈ 94.9 µM); in test [10] it was 16 µg/mL (≈ 47.4 µM); in test [11], above 64 µg/mL. The MBC was 16 µg/mL (≈ 47.4 µM) in test [13]; 64 µg/mL (≈ 190 µM) in test [14]; 64 µg/mL (≈ 190 µM) in test [16]; 16 µg/mL (≈ 47.4 µM) in test [17]; 32 µg/mL (≈ 94.9 µM) in [19]; above 64 µg/mL in test [22]. The MBC in test [23] was 32 µg/mL (≈ 94.9 µM); in test [25], 16 µg/mL (≈ 47.4 µM); in test [28], 16 µg/mL (≈ 47.4 µM); in test [29] it was 32 µg/mL (≈ 94.9 µM). The MIC in test [5] is 1 µg/mL (≈ 2.96 µM); in test [7], 64 µg/mL (≈ 190 µM); in test [1], 1 µg/mL (≈ 2.96 µM); in test [8], at most 0.5 µg/mL; in [9] it was 1 µg/mL (≈ 2.96 µM); in test [12], 1 µg/mL (≈ 2.96 µM). Besides, the MIC in [15], in [18], in test [20], in test [21], in test [24] and in [26] was 1 µg/mL (≈ 2.96 µM) in each case. Further, the MIC came to 0.5 µg/mL (≈ 1.48 µM) in [27] and 1 µg/mL (≈ 2.96 µM) in test [30].
The compound `C/C(=N\NC(=N)N)c1sc(-c2ccc(N3CCC4CCCCC4C3)cc2)nc1C` (stereo not drawn) returned an MIC in [1] above 128 µg/mL.
The same measure, in the same setting: for `C/C(=N\NC(=N)N)c1sc(-c2ccc(-n3ccnc3)cc2)nc1C` the value was 16 µg/mL (≈ 47.1 µM); for `C/C(=N\NC(=N)N)c1sc(-c2ccc(N3CCSC3)cc2)nc1C`, above 128 µg/mL; for `C/C(=N\NC(=N)N)c1sc(-c2ccc(N3CCC3)cc2)nc1C`, above 128 µg/mL.
In turn, `C/C(=N\NC(=N)N)c1sc(-c2ccc(N3CCCCCCC3)cc2)nc1C` registered an MIC in [1] of 128 µg/mL (≈ 333 µM).

For the origin of these results see ChEMBL document CHEMBL4406834, “Phenylthiazoles with nitrogenous side chain: An approach to overcome molecular obesity” (Eur J Med Chem, 2019).
